Data on twelve molecules can be found in ChEMBL document CHEMBL3779801, “Discovery of the Selective CYP17A1 Lyase Inhibitor BMS-351 for the Treatment of Prostate Cancer” (ACS Med Chem Lett, 2016).

For orientation: IC50 means the point on the concentration scale where inhibition reaches its midpoint. As a reminder, the Tmax is the time at which the peak concentration occurs.

The target in series [1] is T1, Steroid 17-alpha-hydroxylase/17,20 lyase (Homo sapiens, UniProt P05093).
T1 sequence (P05093 whole entry): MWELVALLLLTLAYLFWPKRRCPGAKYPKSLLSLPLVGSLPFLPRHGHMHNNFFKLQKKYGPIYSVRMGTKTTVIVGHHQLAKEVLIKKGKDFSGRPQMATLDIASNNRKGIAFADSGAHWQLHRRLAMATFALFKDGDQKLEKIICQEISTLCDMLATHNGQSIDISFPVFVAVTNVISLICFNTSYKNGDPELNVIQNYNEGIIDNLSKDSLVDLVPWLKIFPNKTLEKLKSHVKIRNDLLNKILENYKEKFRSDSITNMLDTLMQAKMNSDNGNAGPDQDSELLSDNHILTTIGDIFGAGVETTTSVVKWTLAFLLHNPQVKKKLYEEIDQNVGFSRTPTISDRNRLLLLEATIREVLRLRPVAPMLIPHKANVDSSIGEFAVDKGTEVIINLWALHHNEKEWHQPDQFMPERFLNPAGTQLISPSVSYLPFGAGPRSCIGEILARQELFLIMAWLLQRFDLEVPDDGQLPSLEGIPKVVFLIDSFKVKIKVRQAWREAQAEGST
In words: Inhibition of human CYP17A1 expressed in HEK293 cell microsomes using [3H]-pregnenolone as substrate incubated for 45 mins by scintillation proximity assay in presence of NADPH.

For the next series, the target named is T2, Cytochrome P450 1A2 (Homo sapiens, UniProt P05177).
T2 sequence (P05177 whole entry): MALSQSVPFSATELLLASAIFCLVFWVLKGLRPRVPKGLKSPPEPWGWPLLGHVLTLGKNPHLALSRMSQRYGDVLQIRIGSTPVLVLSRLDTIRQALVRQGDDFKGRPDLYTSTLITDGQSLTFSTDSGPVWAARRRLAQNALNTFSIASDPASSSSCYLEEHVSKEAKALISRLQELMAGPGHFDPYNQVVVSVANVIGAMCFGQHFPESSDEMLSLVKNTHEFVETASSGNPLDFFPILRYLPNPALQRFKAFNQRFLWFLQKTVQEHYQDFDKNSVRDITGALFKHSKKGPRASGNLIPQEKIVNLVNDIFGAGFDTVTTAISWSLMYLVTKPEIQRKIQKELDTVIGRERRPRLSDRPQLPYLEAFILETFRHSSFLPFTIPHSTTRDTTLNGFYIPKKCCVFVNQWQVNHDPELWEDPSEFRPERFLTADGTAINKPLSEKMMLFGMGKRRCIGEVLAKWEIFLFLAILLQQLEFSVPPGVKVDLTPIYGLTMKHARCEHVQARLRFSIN
In words: Inhibition of CYP1A2 (unknown origin). In kind it is ADME.

Series [2] can be described thus: Metabolic stability in human liver microsomes assessed as parent compound remaining at 0.5 uM incubated for 10 mins. It counts as ADME. Particulars: read-out: Stability; call rule not given here. In short, it runs like this:
(§1)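 Compound at 0.5 μM was incubated with human, mouse or cynomolgus liver microsomes for 10 min.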

Series [3] is described as follows: Metabolic stability in mouse liver microsomes assessed as parent compound remaining at 0.5 uM incubated for 10 mins. It counts as ADME. To be noted: read-out: Stability. In short, it runs like this:
as §1
A general note: Liver microsomes are a subcellular fraction often used to study metabolism.

Series [4] can be described thus: Metabolic stability in cynomolgus monkey liver microsomes assessed as parent compound remaining at 0.5 uM incubated for 10 mins. To be noted: read-out: Stability. It counts as ADME, Macaca fascicularis. The method in brief:
as §1

The target of series [5] is T1, Steroid 17-alpha-hydroxylase/17,20 lyase. Briefly: Selectivity ratio of human CYP17A1 hydroxylase activity expressed in Escherichia coli using pregnenolone substrate to human CYP17A1 lyase activity expressed in HEK293 cell microsomes using [3H]-hydroxypregnenolone substrate. The method in brief: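 Hydroxylase and lyase activities were run with different enzyme preparations, so the hydroxylase/lyase ratios are estimates.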

For series [6] the target is unchanged. Briefly: Inhibition of CYP17A1 in human adrenal microsomes using [3H]-pregnenolone as substrate incubated for 90 mins by scintillation proximity assay in presence of NADPH. On the set-up: species or system Adrenal gland. (Scintillation proximity formats need no separation of bound from free tracer.)
Series [7] concerns the target T3, Steroid 17-alpha-hydroxylase/17,20 lyase (Macaca fascicularis, UniProt Q2XVA1).
T3 sequence (Q2XVA1 whole entry): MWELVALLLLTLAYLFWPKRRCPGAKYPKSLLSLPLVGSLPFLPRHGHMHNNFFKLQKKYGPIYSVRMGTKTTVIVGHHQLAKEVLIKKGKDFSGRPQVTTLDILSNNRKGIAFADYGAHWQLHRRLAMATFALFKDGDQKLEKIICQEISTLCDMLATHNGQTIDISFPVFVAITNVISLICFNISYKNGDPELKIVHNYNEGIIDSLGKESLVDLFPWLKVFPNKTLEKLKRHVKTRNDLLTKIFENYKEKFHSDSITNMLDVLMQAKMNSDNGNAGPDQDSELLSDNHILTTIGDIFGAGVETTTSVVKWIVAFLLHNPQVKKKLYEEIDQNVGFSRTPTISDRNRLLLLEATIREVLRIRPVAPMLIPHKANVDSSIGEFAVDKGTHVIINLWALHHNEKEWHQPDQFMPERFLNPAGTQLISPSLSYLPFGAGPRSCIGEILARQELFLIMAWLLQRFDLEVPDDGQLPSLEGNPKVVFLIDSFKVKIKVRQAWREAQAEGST
Briefly: Inhibition of CYP17A1 in cynomolgus monkey adrenal microsomes using [3H]-pregnenolone as substrate incubated for 45 mins by scintillation proximity assay in presence of NADPH. On the set-up: species or system Adrenal gland.

Series [8] addresses T3, Steroid 17-alpha-hydroxylase/17,20 lyase. In words: Inhibition of CYP17A1 in cynomolgus monkey using [3H]-pregnenolone as substrate incubated for 45 mins by scintillation proximity assay in presence of NADPH.
For series [9], the target named is T4, Cytochrome P450 11B1, mitochondrial (Homo sapiens, UniProt P15538).
T4 sequence (P15538 whole entry): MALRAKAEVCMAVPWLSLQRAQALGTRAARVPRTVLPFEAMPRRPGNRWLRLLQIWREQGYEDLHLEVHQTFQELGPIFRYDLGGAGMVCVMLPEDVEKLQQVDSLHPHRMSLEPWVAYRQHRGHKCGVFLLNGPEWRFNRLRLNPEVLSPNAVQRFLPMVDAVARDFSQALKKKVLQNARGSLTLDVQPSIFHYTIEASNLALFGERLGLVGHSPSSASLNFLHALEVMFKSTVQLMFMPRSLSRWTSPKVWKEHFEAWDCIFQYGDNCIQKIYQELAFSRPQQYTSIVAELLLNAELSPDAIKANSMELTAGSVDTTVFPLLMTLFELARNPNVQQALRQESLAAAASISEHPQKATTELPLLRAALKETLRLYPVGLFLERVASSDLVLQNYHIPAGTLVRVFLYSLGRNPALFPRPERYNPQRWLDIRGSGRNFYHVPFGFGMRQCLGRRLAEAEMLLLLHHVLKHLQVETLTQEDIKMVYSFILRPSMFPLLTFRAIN
Briefly: Inhibition of CYP11B1 in human H295R cells using deoxycorticosterone as substrate incubated for 48 hrs by LC-MS method. In kind it is ADME, cell-based.

Series [10] in a line: Inhibition of cynomolgus monkey CYP21A2 using hydroxy progesterone as substrate incubated for 120 mins by LC-MS method. On the set-up: species or system Macaca fascicularis.
A short description of series [11]: Inhibition of cynomolgus monkey CYP11B1 using hydroxy progesterone as substrate incubated for 120 mins by LC-MS method. On the set-up: species or system Macaca fascicularis.
Series [12] relates to Cynomolgus monkey. In words: Increase in progesterone level in one day castrated cynomolgus monkey at 42 mg/kg, po bid for 24 hrs by radiometric immunoassay. In kind it is ADME, organism-based, Macaca fascicularis. To be noted: in vivo.
In series [13] the test system is Cynomolgus monkey. In words: Decrease in cortisol level in one day castrated cynomolgus monkey at 42 mg/kg, po bid for 24 hrs by radiometric immunoassay. In kind it is ADME, organism-based, Macaca fascicularis. On the set-up: scale not given: the % may be the effect or the level left. Particulars: in vivo.
A short description of series [14]: Tmax in one day castrated cynomolgus monkey at 42 mg/kg, po bid measured after second dose administered at 8 hrs. It counts as ADME, organism-based, Macaca fascicularis. To be noted: male, in vivo. The method in brief: (§2)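 Castrated cynomolgus monkeys were studied over one day with oral BID dosing at time 0 and 8 h. Plasma levels were sampled at set time points over 1–24 h and reported as average ± standard deviation in nM, n = 4.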

A short description of series [15]: Tmax in one day castrated cynomolgus monkey at 42 mg/kg, po bid. In kind it is ADME, organism-based, Macaca fascicularis. Particulars: male, in vivo. The method in brief: as §2
Series [16] deals with T3, Steroid 17-alpha-hydroxylase/17,20 lyase. Briefly: In vivo inhibition of CYP17A1 in one day castrated cynomolgus monkey assessed as reduction in testosterone level in plasma at 42 mg/kg, po bid for 24 hrs by radiometric immunoassay. In kind it is organism-based.

Consider `Cc1ccncc1-c1cccc2c1ncn2-c1cscn1`, for which the IC50 in series [1] was found to be 8 nM; at Cytochrome P450 1A2, 150 nM. For the same molecule, the figures for the remaining at 10 min, 0.5 µM in series [2], in series [3] and in series [4] were 90%, 42% and 50%, respectively.
For the molecule `Cc1ccncc1-c1cccc2c1cnn2-c1ccccc1`, the IC50 in series [1] was 4 nM; against Cytochrome P450 1A2, 119 nM. The results for the remaining at 10 min, 0.5 µM in series [2], in [3] and in [4] were 78%, 4% and 39%, respectively.
For the molecule `Cc1ccncc1-c1cccc2c1ncn2-c1ccccn1`, the IC50 stood at 6 nM in [1] and 94 nM on Cytochrome P450 1A2. Also, the figures for the remaining at 10 min, 0.5 µM in [2], in series [3] and in series [4] were 96%, 33% and 100%, respectively. In addition, the Selectivity ratio in [5] was 8.
Turning to `Cc1ccncc1-c1cccc2c1cnn2-c1cscn1`, the half-maximal inhibitory concentration (IC50) came out at 5 nM in series [1] and 70 nM against Cytochrome P450 1A2. Also, the remaining at 10 min, 0.5 µM in series [2] came out at 62%; in series [3] it was 12%.
Regarding `Cc1ccncc1-c1cccc2c1cnn2-c1nccs1`, the IC50 in [1] is 4 nM; at Cytochrome P450 1A2 it was 80 nM. The values for the remaining at 10 min, 0.5 µM in series [2] and in series [3] were 69% and 8%, respectively.
As to `C[C@]12CC[C@H](O)CC1=CC[C@@H]1C2CC[C@]2(C)C(c3cccnc3)=CCC12` (some centres undefined), the IC50 in series [6] stood at 21 nM; in [7], 3 nM; in series [8], 2 nM; in series [9], 872 nM; in series [10] it was 149 nM; in series [11], 2460 nM. The Activity in the series with Cynomolgus monkey [12] worked out at 1247%; with Cynomolgus monkey [13], 80%. In addition, the values for the Tmax in series [14] and in [15] were 9.5 h and 1 h, respectively. The “inhibition (INH)” value in series [16] was “Active”.
As to `Cc1ccncc1-c1cccc2c1ncn2-c1nccs1`, the IC50 in [1] stood at 8 nM; on Cytochrome P450 1A2 it was 75 nM. Besides, the remaining at 10 min, 0.5 µM turned out to be 92% in series [2], 16% in series [3] and 42% in series [4]. In series [5], the Selectivity ratio stood at 14.
Take `Cc1ccncc1-c1cccc2c1cnn2-c1cnccn1`: the results for the IC50 (in series [1]; against Cytochrome P450 1A2) were 5 nM and 4000 nM, respectively. The remaining at 10 min, 0.5 µM in series [2] was 72%; in series [3], 7%; in series [4] it was 53%.
For the molecule `Cc1ccncc1-c1cccc2c1ncn2-c1cnccn1`, the midpoint of inhibition on Cytochrome P450 1A2, the IC50, lay at 180 nM. Moreover, the remaining at 10 min, 0.5 µM is 98% in [2], 59% in series [3] and 83% in series [4]. Further, the Selectivity ratio in [5] is reported as 18.
Regarding `Cc1ccncc1-c1cccc2c1cnn2-c1cccnn1`, the results for the IC50 (in series [1]; against Cytochrome P450 1A2) were 3 nM and 270 nM, respectively. In addition, the results for the remaining at 10 min, 0.5 µM in [2] and in series [3] were 89% and 17%, respectively.
Take `Cc1ccncc1-c1cccc2c1cnn2-c1ccccn1`: the IC50 in series [1] amounted to 2 nM; against Cytochrome P450 1A2, 140 nM. The remaining at 10 min, 0.5 µM was 95% in series [2], 8% in series [3] and 19% in series [4].
With `Cc1ccncc1-c1cccc2c1cnn2-c1ccc(F)cc1`, the IC50 in series [1] was 5 nM; at Cytochrome P450 1A2 it was 190 nM. Moreover, the figures for the remaining at 10 min, 0.5 µM in [2] and in series [3] were 100% and 11%, respectively.
